Experimental data reported in ChEMBL document CHEMBL1130162, “Structure-activity relationships of cysteine-lacking pentapeptide derivatives that inhibit ras farnesyltransferase” (J Med Chem, 1997).

Columns and labels:
[1] = target: T1, Protein farnesyltransferase (Rattus norvegicus, UniProt Q02293+Q04631); experiment: Inhibition of rat brain farnesyltransferase in 50 mM HEPES buffer
Procedure, shortened: (§1)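 40-fold purified rat brain FTase at pH 7.4 with 1.2 mM MgCl2, leupeptin, pepstatin and PMSF. Substrates: [1-3H]farnesyl pyrophosphate (0.12 μM final) and biotinyl-aminoheptanoyl-TKCVIM peptide (0.1 μM final). Compounds were serially diluted from DMSO and incubated 30 min at 37 °C. Stopped with streptavidin beads in acidic Mg acetate/BSA and scintillation counted.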

[2] = target: T1, Protein farnesyltransferase; experiment: Inhibition of rat brain farnesyltransferase in 5 mM potassium phosphate and 50 mM HEPES buffer; procedure, shortened: as §1
[3] = target: T1, Protein farnesyltransferase; experiment: Inhibition of rat brain farnesyltransferase in 30 mM potassium phosphate buffer; procedure, shortened: as §1
[4] = target: T1, Protein farnesyltransferase; experiment: Inhibitory concentration against rat brain farnesyltransferase
Procedure, shortened: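 Rat brain FTase (40-fold purified), pH 7.4, in 30 mM potassium phosphate, 5 mM phosphate plus 50 mM Hepes, or 50 mM Hepes. Buffer also held 7 mM DTT, 1.2 mM MgCl2 and protease inhibitors. Final substrates were 0.12 μM [1-3H]FPP and 0.1 μM biotinyl-aminoheptanoyl-TKCVIM, with inhibitor varied from DMSO stock. Reaction ran 30 min at 37 °C, was stopped with streptavidin beads, and was counted by scintillation proximity. Generally n = 2.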

[5] = target: Protein farnesyltransferase (Homo sapiens, UniProt P49354+P49356); experiment: Inhibition of human farnesyltransferase; assay type: protein-complex assay
[6] = target: geranylgeranyltransferase type-I (Rattus norvegicus, UniProt P53610+Q04631); experiment: Inhibition of rat brain Geranylgeranyl transferase type I; conditions: in the assay text read “rat” for “rat brain”
Procedure, shortened: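 Rat GGTase-I expressed in Sf9 cells, assayed like the FTase test. Substrates were geranylgeranyl pyrophosphate and biotinyl-aminoheptanoyl-Thr-Lys-Cys-Val-Ile-Leu, with inhibitor varied from DMSO stock. Incubation at 37 °C. Streptavidin bead capture with radioactivity count as the read-out.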

IC50 [4]	IC50 [5]	IC50 [6]	Structure (SMILES)	IC50 [1]	IC50 [2]	IC50 [3]
–	–	–	CCOP(=O)(Cc1ccc(CC(NC(=O)[C@@H](Cc2cnc[nH]2)NC(=O)OCc2ccccc2)C(=O)N[C@H](COCc2ccccc2)C(=O)N[C@H](Cc2c[nH]c3ccccc23)C(=O)N[C@@H](C)C(N)=O)cc1)OCC (some centres not stated)	75 nM	49 nM	25 nM
–	–	–	C[C@H](NC(=O)[C@@H](Cc1c[nH]c2ccccc12)NC(=O)[C@@H](COP(=O)(O)O)NC(=O)[C@@H](Cc1ccc(OCc2ccccc2)cc1)NC(=O)[C@@H](Cc1cnc[nH]1)NC(=O)OCc1ccccc1)C(N)=O	660 nM	360 nM	240 nM
–	–	–	C[C@H](NC(=O)[C@@H](Cc1c[nH]c2ccccc12)NC(=O)[C@@H](COCc1ccccc1)NC(=O)[C@@H](Cc1ccc(OP(=O)(O)O)cc1)NC(=O)[C@@H](Cc1c[nH]cn1)NC(=O)OCc1ccccc1)C(N)=O	6 nM	9 nM	13 nM
–	–	–	C[C@H](NC(=O)[C@@H](Cc1c[nH]c2ccccc12)NC(=O)[C@@H](COCc1ccccc1)NC(=O)C(Cc1ccc(CP(=O)(O)O)cc1)NC(=O)[C@@H](Cc1cnc[nH]1)NC(=O)OCc1ccccc1)C(N)=O (some centres not stated)	190 nM	280 nM	200 nM
35 nM	–	–	C[C@@H](NC(=O)[C@H](Cc1c[nH]c2ccccc12)NC(=O)[C@H](COCc1ccccc1)NC(=O)[C@H](Cc1ccc(O)cc1)NC(=O)[C@H](Cc1c[nH]cn1)NC(=O)OCc1ccccc1)C(N)=O (single isomer, unassigned)	510 nM	102 nM	35 nM
20 nM	10 nM	1250 nM	C[C@@H](NC(=O)[C@H](Cc1c[nH]c2ccccc12)NC(=O)[C@H](COCc1ccccc1)NC(=O)[C@H](Cc1ccc(OCc2ccccc2)cc1)NC(=O)[C@H](Cc1c[nH]cn1)NC(=O)OCc1ccccc1)C(N)=O (single isomer, unassigned)	1600 nM	76 nM	20 nM
